From ChEMBL document CHEMBL3352778, “HDX reveals unique fragment ligands for the vitamin D receptor” (Bioorg Med Chem Lett, 2014)
Activity calls are given as the source filed them. The rule behind the calls is not given here.

Tests used:
Homo sapiens = species: Homo sapiens; assay: Agonist activity at human full length Flag-tagged RXR/His-tagged VDR assessed as ability to recruit coactivator DRIP205 up to 500 uM by Alphascreen assay
Outline: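 AlphaScreen proximity assay of the RXR–VDR complex run in agonist mode, i.e. without any added VDR agonist. Read-out is the proximity signal produced when coactivator peptide DRIP205 is recruited to the VDR–RXR complex. Fragments were tested at concentrations up to 500 µM.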

[1] = Antagonist activity at human full length Flag-tagged RXR/His-tagged VDR by Alphascreen assay
Outline: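 Antagonist-mode AlphaScreen assay: a non-secosteroidal VDR agonist was added to form the VDR/RXR/DRIP205 complex. Fragments were then added at 10 doses spanning 0.025–500 µM. Dissociation of the complex was quantified as loss of proximity signal on a multilabel reader, and dose–response curves were fitted.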

Structure (SMILES) | Activity (Homo sapiens) | IC50 [1] [µM]
Oc1coc(-c2ccccc2)c1 | inactive | 14.2
CCn1c(O)cc(C)cc1=O | inactive | 1.01
O=C1CCCC=C(Cl)N1c1ccccc1 | inactive | 6.98
Cn1c(=O)c2nc(-c3cccc(O)c3O)nnc2n(C)c1=O | inactive | 0.194
O=C(O)C1CSC=C(c2ccccc2)N1 (stereo unspecified) | inactive | 2.77
Oc1cc(-c2ccc(Cl)cc2)no1 | inactive | 67.1

Continued by falling IC50 [1], values first:

Activity (Homo sapiens) | IC50 [1] [µM] | Structure (SMILES)
inactive | 440 | O=C1CC=C(c2ccccc2)O1
inactive | 43.2 | Oc1cnn(-c2ccccc2)c1Cl
inactive | 20 | CCC1CCCCN1CC(=O)c1cccs1 (stereo unspecified)
inactive | 16.7 | O=C(O)/C=C(/c1ccccc1)c1cccs1
inactive | 6.83 | Oc1csc2ccccc12
inactive | 5.37 | Nc1ccc2c(c1)N=C(O)CN2
inactive | 1.3 | OC(c1ccc(-c2cccs2)cc1)(C(F)(F)F)C(F)(F)F
